# Source: ChEMBL document CHEMBL1811851, “Identification of a potent, state-dependent inhibitor of Nav1.7 with oral efficacy in the formalin model of persistent pain” (J Med Chem, 2011)
# Assays:
# [1] = AUC in Sprague-Dawley rat at 0.5 mg/kg, iv; format: ADME, organism-based; design: dose 0.5 mg/kg, route intravenous; details: plasma
# Outline: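 Male Sprague-Dawley rats dosed intravenously at 0.5 mg/kg in 0.5 mL/kg of 100% DMSO; pharmacokinetic parameters derived from plasma exposure.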
# [2] = system: LLC-PK1; experiment: Apparent permeability of the compound from basolateral to apical direction in pig LLC-PK1 cells expressing human MDR1; format: ADME, cell-based, Sus scrofa
# Outline: (§1)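 MDR1-LLC-PK1 pig kidney cells expressing human MDR1; compound at 5 μM with 0.1% BSA; apparent permeability measured apical-to-basolateral and basolateral-to-apical.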
# [3] = Aqueous solubility of the compound in 0.01 N HCl; format: physicochemical
# [4] = Aqueous solubility of the compound in PBS pH 7.4; format: physicochemical
# [5] = Aqueous solubility of the compound in SIF pH 6.8; format: physicochemical
# [6] = system: LLC-PK1; experiment: Apparent permeability of the compound from apical to basolateral direction in pig LLC-PK1 cells expressing human MDR1; format: ADME, cell-based, Sus scrofa; outline: as §1
# [7] = Oral bioavailability in Sprague-Dawley rat at 2 mg/kg; format: ADME, organism-based; details: in vivo
# Outline: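 Male Sprague-Dawley rats; oral dose 2 mg/kg in 10 mL/kg vehicle (30% hydroxypropyl-β-cyclodextrin pH 2.2 with methanesulfonic acid, or 1% Tween 80/2% HPMC pH 2.2 with HCl), compared with 0.5 mg/kg iv in DMSO.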
# [8] = system: Rattus norvegicus; experiment: Plasma concentration in formalin-induced Sprague-Dawley rat at 20 mg/kg, po by open-field test; format: ADME, organism-based; design: dose 20 mg/kg, route oral; details: in vivo
# Outline: (§2)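 Rats dosed orally 2 h before formalin; plasma sampled right after the formalin test (3 h post-dose) for total drug concentration.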
# [9] = system: Rattus norvegicus; experiment: Plasma concentration in Sprague-Dawley rat at 20 mg/kg, po by open-field test; format: ADME, organism-based; design: dose 20 mg/kg, route oral; details: in vivo
# Outline: (§3)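 Naive rats given oral doses of 3–30 mg/kg (n = 8 per dose), timed so recording began at the same post-dose interval as the formalin test; open-field photobeam beam breaks binned every 5 min and totalled; plasma drug measured; one-way ANOVA with Dunnett's versus vehicle.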
# [10] = system: Rattus norvegicus; experiment: Plasma concentration in formalin-induced Sprague-Dawley rat at 30 mg/kg, po by open-field test; format: ADME, organism-based; design: dose 30 mg/kg, route oral; details: in vivo; outline: as §2
# [11] = system: Plasma; experiment: Unbound plasma concentration in Sprague-Dawley rat at 3 mg/kg, po; format: ADME, organism-based; design: dose 3 mg/kg, route oral; details: in vivo
# [12] = system: Rattus norvegicus; experiment: Plasma concentration in Sprague-Dawley rat at 30 mg/kg, po by open-field test; format: ADME, organism-based; design: dose 30 mg/kg, route oral; details: in vivo; outline: as §3
# [13] = system: Rattus norvegicus; experiment: Plasma concentration in formalin-induced Sprague-Dawley rat at 3 mg/kg, po by open-field test; format: ADME, organism-based; design: dose 3 mg/kg, route oral; details: in vivo; outline: as §2
# [14] = system: Rattus norvegicus; experiment: Plasma concentration in Sprague-Dawley rat at 3 mg/kg, po by open-field test; format: ADME, organism-based; design: dose 3 mg/kg, route oral; details: in vivo; outline: as §3
# [15] = system: Rattus norvegicus; experiment: Plasma concentration in Sprague-Dawley rat at 10 mg/kg, po by open-field test; format: ADME, organism-based; design: dose 10 mg/kg, route oral; details: in vivo; outline: as §3
# [16] = system: Rattus norvegicus; experiment: Plasma concentration in formalin-induced Sprague-Dawley rat at 10 mg/kg, po by open-field test; format: ADME, organism-based; design: dose 10 mg/kg, route oral; details: in vivo; outline: as §2
Structure (SMILES),AUC [1],Papp [2],solubility [3],solubility [4],solubility [5],Papp [6],bioavailability [7],concentration [8],concentration [9],concentration [10],Cp(f) [11],concentration [12],concentration [13],concentration [14],concentration [15],concentration [16]
CC(=O)Nc1cccc(Nc2ncnc(N3CCc4ccccc4C3)n2)c1,126 ng·h/mL,29.3 ×10⁻⁶ cm/s,42 µg/mL,1 µg/mL,31 µg/mL,29.3 ×10⁻⁶ cm/s,,,,,,,,,,
CC(=O)Nc1cccc(Nc2ncnc(N3CCC(Oc4ccccc4)CC3)n2)c1,,26.1 ×10⁻⁶ cm/s,> 200 µg/mL,11 µg/mL,110 µg/mL,26.1 ×10⁻⁶ cm/s,52%,,,,,,,,,
CC(=O)Nc1cccc(Nc2ncnc(N3CCC(OCc4ccccc4)CC3)n2)c1,,22.2 ×10⁻⁶ cm/s,157 µg/mL,15 µg/mL,86 µg/mL,22.2 ×10⁻⁶ cm/s,19%,,,,,,,,,
CC(=O)Nc1cccc(Nc2ncnc(N3CCC(OCc4ccc(C(F)(F)F)cc4)CC3)n2)c1C,,,,,,,27%,,,,,,,,,
CC(=O)Nc1cccc(Nc2ncnc(N3CCC(OCc4ccc(OC(F)(F)F)cc4)CC3)n2)c1C,,,,,,,67%,3200 nM,2900 nM,4400 nM,14 nM,5400 nM,500 nM,500 nM,1400 nM,1400 nM
